The subject of one assay is Acanthamoeba polyphaga. The assay can be described thus: Anti-amoebic activity against Acanthamoeba polyphaga ATCC 30461 assessed as inhibition of amoebic growth incubated for 48 hrs by resazurin dye based microtiter plate analysis. It counts as functional. The gist of the method:
(§1)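 Trophozoites kept axenically in PYG medium at 28 °C, grown to confluence for 48 h, then diluted to 5 × 10^4 trophozoites/mL (1 × 10^4 cells per well). Azoles added from DMSO stocks via PYG to final 0.03125–64 μg/mL (twofold series); 1% DMSO controls. Incubated 48 h at 28 °C, then 0.02% resazurin added for a further 48 h. Purple-to-pink change scored as respiring cells; MIC in triplicate.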
A general note: Alamar Blue is a resazurin reagent that responds to reducing activity.

Assay [1] is described as follows: Catalytic inhibition of Acanthamoeba castellanii CYP51 expressed in Escherichia coli HMS-174 (DE3) cells assessed as inhibition of substrate induced 14alpha-demthylation using obtusifoliol as substrate incubated for 1 hr in presence of NADPH-CYP450 reductase by RP-HPLC analysis.
For assay [2], the system named is Acanthamoeba castellanii. Put plainly: Catalytic inhibition of Acanthamoeba castellanii CYP51 expressed in Escherichia coli HMS-174 (DE3) cells assessed as inhibition of substrate induced 14alpha-demthylation using obtusifoliol as substrate at […] incubated for 1 hr in presence of NADPH-CYP450 reductase by RP-HPLC analysis relative to control. The following applies: dose 1.5 µM.

Assay [3] concerns Acanthamoeba castellanii. The assay can be described thus: Anti-amoebic activity against Acanthamoeba castellanii ATCC 50491 assessed as inhibition of amoebic growth incubated for 48 hrs by resazurin dye based microtiter plate analysis. The class given is functional. The gist of the method:
as §1

Assay [4] concerns Acanthamoeba castellanii. The assay can be described thus: Substrate activity at Acanthamoeba castellanii CYP51 expressed in Escherichia coli HMS-174 (DE3) cells assessed as Kcat/Km measured after 60 sec by Michaelis-Menten analysis. The gist of the method:
(§2)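 Full-length His6-tagged CYP51, purified by Ni-NTA, Q- and CM-Sepharose, reconstituted with rat CPR (0.5 μM P450, 2 μM CPR), 37 °C. […] Rates as nmol product/min/nmol P450 vs total substrate, fitted to Michaelis–Menten hyperbola; triplicate, mean ± SD.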

For assay [5], the system named is Acanthamoeba castellanii. The assay can be described thus: Substrate activity at Acanthamoeba castellanii CYP51 expressed in Escherichia coli HMS-174 (DE3) cells assessed as Km measured after 60 sec by Michaelis-Menten analysis. The gist of the method:
as §2

A short description of assay [6]: Binding affinity to Acanthamoeba castellanii CYP51 expressed in Escherichia coli HMS-174 (DE3) cells assessed as dissociation constant by UV-Visible spectrophotometry.
For assay [7], the system named is Acanthamoeba castellanii. Put plainly: Substrate activity at Acanthamoeba castellanii CYP51 expressed in Escherichia coli HMS-174 (DE3) cells assessed as Kcat measured after 60 sec by Michaelis-Menten analysis. The gist of the method: as §2
Assay [8] deals with Acanthamoeba castellanii. Put plainly: Substrate activity at Acanthamoeba castellanii CYP51 expressed in Escherichia coli HMS-174 (DE3) cells assessed as Kcat/Km measured after 20 mins by Michaelis-Menten analysis. In a few lines:
as §2

The subject of assay [9] is Acanthamoeba castellanii. Put plainly: Substrate activity at Acanthamoeba castellanii CYP51 expressed in Escherichia coli HMS-174 (DE3) cells assessed as Kcat measured after 20 mins by Michaelis-Menten analysis. The gist of the method: as §2
The subject of assay [10] is Acanthamoeba castellanii. Put plainly: Substrate activity at Acanthamoeba castellanii CYP51 expressed in Escherichia coli HMS-174 (DE3) cells assessed as Km measured after 20 mins by Michaelis-Menten analysis. The gist of the method: as §2

SMILES strings stand for the structures. The source made the active and inactive calls. No cut-off for these calls is given here.

By MIC is commonly meant the lowest concentration that inhibits growth of the organism. What is called IC50 is the concentration at which inhibition is half-maximal. By inhibition is commonly meant the drop in the measured response relative to a control, in per cent. Turning to `C[C@@H](c1ncncc1F)[C@](O)(Cn1cncn1)c1ccc(F)cc1F` [VORICONAZOLE], the MIC with Acanthamoeba polyphaga was 0.75 µM; in the assay on Acanthamoeba castellanii [3], 0.09 µM. Further, the IC50 in assay [1] was found to be 450 nM. In addition, the inhibition with Acanthamoeba castellanii [2] amounted to 85%. As for `N#Cc1ccc(C(c2ccc(C#N)cc2)n2cncn2)cc1`, the inhibition entry in the assay with Acanthamoeba castellanii [2] was “inactive”. In the case of `CC[C@@H]([C@H](C)O)n1ncn(-c2ccc(N3CCN(c4ccc(OC[C@@H]5CO[C@@](Cn6cncn6)(c6ccc(F)cc6F)C5)cc4)CC3)cc2)c1=O`, the inhibition entry in the assay on Acanthamoeba castellanii [2] is “inactive”. In general, kcat/Km refers to the second-order rate constant that governs catalysis at low substrate concentration. The Km is the concentration of substrate that gives half-maximal velocity. As a reminder, the Kd is the equilibrium constant for the complex coming apart. A word on the kcat: it is the number of substrate molecules converted per active site and unit of time at saturation. In the case of `C=C(CC[C@@H](C)[C@H]1CC[C@@]2(C)C3=C(CC[C@]12C)[C@@]1(C)CC[C@H](O)[C@@H](C)[C@@H]1CC3)C(C)C` [OBTUSIFOLIOL], in the assay with Acanthamoeba castellanii [4], the kcat/Km amounted to 190000 M⁻¹ s⁻¹. In the assay on Acanthamoeba castellanii [5], the Km was found to be 2.7 µM. Moreover, the Kd in assay [6] was 30 nM. Further, the kcat with Acanthamoeba castellanii [7] was 0.513 s⁻¹. Turning to `CC(=O)N1CCN(c2ccc(OCC3COC(Cn4ccnc4)(c4ccc(Cl)cc4Cl)O3)cc2)CC1` (stereo not given), in the assay with Acanthamoeba castellanii [2], the inhibition entry was “inactive”. On to `O=C([C@@H](c1ccc(Cl)cc1)c1cccnc1)N1CCN(c2ccc(C(F)(F)F)cc2)CC1`, for which the IC50 in assay [1] is 5500 nM.

With `Clc1ccccc1C(c1ccccc1)(c1ccccc1)n1ccnc1`, the inhibition in the assay with Acanthamoeba castellanii [2] worked out at 82%. On to `CC(C)(C#N)c1cc(Cn2cncn2)cc(C(C)(C)C#N)c1`, for which the inhibition result with Acanthamoeba castellanii [2] was “inactive”. In the case of `O=C(N[C@@H](Cn1ccnc1)c1ccc(Cl)cc1Cl)c1ccc(-c2nnc(-c3ccccc3)o2)cc1`, the MIC in the assay on Acanthamoeba polyphaga is more than 64 µg/mL; with Acanthamoeba castellanii [3] it was 4 µM. Taken in the same sequence, the figures for `O[C@@](Cn1cnnn1)(c1ccc(F)cc1F)C(F)(F)c1ccc(-c2ccc(OCC(F)(F)F)cc2)cn1` [OTESECONAZOLE] were 0.114 µM and 0.057 µM.

Take `O=C(N[C@@H](Cn1ccnc1)c1ccc(-c2ccc(F)cc2)cc1F)c1ccc(-c2nnc(-c3ccccc3)o2)cc1`: the MIC with Acanthamoeba polyphaga and in the assay on Acanthamoeba castellanii [3] was more than 64 µg/mL each time.

Turning to `FC(F)(F)c1ccc(N(c2cccnc2)C2CCN(c3ccc(C(F)(F)F)cn3)CC2)cc1`, in assay [1], the IC50 stood at 1300 nM. Consider `CC(C)=CCC[C@@H](C)[C@H]1CC[C@@]2(C)C3=C(CC[C@]12C)[C@@]1(C)CC[C@H](O)C(C)(C)[C@@H]1CC3` [LANOSTEROL], for which the specificity constant (kcat/Km) with Acanthamoeba castellanii [8] was 2000 M⁻¹ s⁻¹. Also, the kcat in the assay on Acanthamoeba castellanii [9] is 0.102 s⁻¹. Further, in the assay with Acanthamoeba castellanii [10], the Km stood at 52 µM. The Kd in [6] amounted to 1220 nM. Consider `Clc1ccc(COC(Cn2ccnc2)c2ccc(Cl)cc2Cl)c(Cl)c1` (stereo not given), for which the inhibition in the assay on Acanthamoeba castellanii [2] stood at 25%. For the molecule `N#Cc1ccc(COc2ccc(C#Cc3ccc(C(F)(F)[C@](O)(Cn4cnnn4)c4ccc(F)cc4F)nc3)cc2)cc1` [VT-1598], the MIC in the assay on Acanthamoeba polyphaga is 0.425 µM; in the assay on Acanthamoeba castellanii [3] it was 0.077 µM. Besides, the IC50 in assay [1] worked out at 250 nM. `C[C@@H](c1nc(-c2ccc(C#N)cc2)cs1)[C@](O)(Cn1cncn1)c1ccc(F)cc1F`: in the assay on Acanthamoeba castellanii [2], the inhibition entry is “inactive”.

The record behind these values is ChEMBL document CHEMBL5543170, “Identification of Potent and Selective Inhibitors of Acanthamoeba: Structural Insights into Sterol 14α-Demethylase as a Key Drug Target” (J Med Chem, 2024).
